Measurements reported in publication PMC9359741 (Clinical Cancer Research, 2022).

Experiments:
[1] = test system: HNSCC, relapsed/refractory glioblastoma; conditions: plus spartalizumab; cited from earlier work
[2] = test system: advanced/metastatic PDA or colorectal cancer; conditions: plus durvalumab; cited from earlier work
pancreatic cancer = conditions: plus nivolumab; pancreatic cancer (N = 31); MSI-Stable; cited from earlier work
[3] = test system: patients with PDA, PD-1/PD-L1 IR advanced solid tumors or prOVCA; assay: Phase 2, ARRY-382 300 mg QD plus pembrolizumab 200 mg IV Q3W: adverse events; format: in vivo, human; conditions: all patients
Procedure, shortened: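 Open-label study at 12 US centres with three cohorts: pancreatic ductal adenocarcinoma after ≥1 prior systemic line; tumours progressing on anti-PD-1/PD-L1; ovarian, peritoneal or fallopian cancer progressing ≤6 months after ≥4 platinum cycles. Oral test compound 300 mg QD plus anti-PD-1 antibody 200 mg IV every 3 weeks. AEs, SAEs and labs graded by CTCAE v4.03 in all dosed patients; descriptive summary.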

[4] = test system: patients with selected advanced solid tumors; format: in vivo, human; conditions: Phase 1b
Procedure, shortened: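 Adults (≥18 y) with histologically or cytologically confirmed selected advanced solid tumours. Oral test compound started at 200 mg QD, with planned escalation to 400 mg QD, plus anti-PD-1 antibody 2 mg/kg IV every 3 weeks. DLT incidence defined the MTD (DLT criteria in supplement). AEs and lab abnormalities were graded by CTCAE v4.03 in all patients given ≥1 dose and summarized descriptively.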

CNC(=O)c1cc(Oc2ccc3nc(N[C@@H]4CCCC[C@H]4O)sc3c2)ccn1 [BLZ945]
Patients with a PR [1]: 2 patients

FC(F)(F)c1ccc(CNc2ccc(Cc3c[nH]c4ncc(Cl)cc34)cn2)cn1 [pexidartinib]
Patients with stable disease [2]: 4 patients

cabiralizumab: a CSF-1R–targeting antibody
Patients with a PR (pancreatic cancer): 3 patients

pembrolizumab: humanized monoclonal antibody that blocks the interaction between PD-1 and its ligands PD-L1 and PD-L2 [reference compound]
AEs considered to be related to pembrolizumab [3]: 36 (63.2%) n (%) | Pembrolizumab-related AEs: All AEs ([4]; Total, N = 19): 12 (63.2%) n (%) | Pembrolizumab-related increased AST ([4]; all patients): 36.8% | Pembrolizumab-related increased lipase ([4]; all patients): 26.3%
